Screening results deposited in PubChem by The Scripps Research Institute Molecular Screening Center.
Hits are enriched below; roughly 1.8% of the tested compounds scored in any of these assays.
SIAE inh: human SIAE inhibitors, primary screen, biochemical, fluorescence polarization, FP-Rh probe, 1536-well HTS | Sialate O-acetylesterase (Homo sapiens), Q9HAT2 | SIAE FP-Rh probe binding | inhibition, % at 9.66 µM | actives 0.69% (n = 370,000);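 active means inhibition above a cutoff: mean of compounds within the control limits plus 3 SD of those, cut at about 17% in these data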
DDE Tn6 FP inh: inhibitors of Tn6 peptide binding to fibrin DD(E), primary screen, biochemical, fluorescence polarization, human fibrin, Tn6 probe | Fibrinogen beta chain (Homo sapiens), P02675 | Fibrin DD(E) TRITC-Tn6 fluorescence polarization displacement | inhibition, % at 8.3 µM | actives 0.21% (n = 370,000) | AID 720509, 2013;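 active means inhibition above a per-campaign cutoff: mean of compounds within control limits plus 3 SD, cut at about 15% in these data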
HTRA1 inh: HTRA1 serine protease inhibitors, primary screen, biochemical, fluorescence polarization, HTS | recombinant HTRA1, FP-rhodamine activity-based probe | actives 0.5% (n = 340,000) | inhibition, % at 5.96 µM | AID 504803, 2011; in the data active means inhibition above about 36%
Target sequence (Q92743 whole entry, looked up): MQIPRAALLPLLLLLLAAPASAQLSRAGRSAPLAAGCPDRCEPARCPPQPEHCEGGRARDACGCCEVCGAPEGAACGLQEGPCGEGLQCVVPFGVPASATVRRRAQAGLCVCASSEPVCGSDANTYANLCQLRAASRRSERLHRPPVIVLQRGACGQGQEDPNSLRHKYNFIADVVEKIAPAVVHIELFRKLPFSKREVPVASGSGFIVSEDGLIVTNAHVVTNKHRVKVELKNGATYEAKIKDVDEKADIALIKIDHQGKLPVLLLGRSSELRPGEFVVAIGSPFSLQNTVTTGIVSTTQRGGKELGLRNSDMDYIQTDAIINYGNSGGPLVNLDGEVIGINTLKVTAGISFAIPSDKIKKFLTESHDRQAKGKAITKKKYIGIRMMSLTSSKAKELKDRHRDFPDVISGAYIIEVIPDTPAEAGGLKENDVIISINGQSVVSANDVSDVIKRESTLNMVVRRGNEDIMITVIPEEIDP
ABHD4 inh: ABHD4 inhibitors, primary screen, biochemical, fluorescence polarization, mouse; actives 0.54% (n = 370,000); purified mABHD4, FP-Rh probe fluorescence polarization; AID 720543, 2013; inhibition, % at 8.92 µM;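 active means inhibition exceeding the mean over every tested compound plus 3 SD, cut at about 30% in these data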
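Doses – 8.92 µM, single dose · Material – wild-type mouse ABHD4 protein · Replication – single well per compound (singlicate) · Measure – percent inhibition of probe binding, normalized to plate controls · Schedule – 45 min compound pre-incubation plus 60 min probe step, 25 °C · Detection – fluorescence polarization with parallel and perpendicular emission, 525/598 nm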
Tn7 DDE FP: inhibitors of Tn7 peptide binding to fibrin DD(E), primary screen, biochemical, fluorescence polarization, human fibrin, Tn7 probe | inhibition, % at 8.3 µM | actives 0.13% (n = 370,000) | Fibrinogen beta chain (Homo sapiens), P02675 | FP displacement of FITC-Tn7 peptide from fibrin DD(E); 0% = median of compound wells per plate;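 active means inhibition above the mean of compounds falling within the control limits plus 3 SD of them, cut at about 14% in these data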
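assay system = human clot-derived fibrin DD(E) complex | quantity = Fibrin-DD(E) at 2 µM final | timing = 10 min preincubation, 3 h with tracer, room temperature | signal = fluorescence polarization | measure = percent inhibition | benchmarks = high control wells with 10 µM unlabelled Aha-Tn7 peptide (full inhibition) | replicates = singlicate testing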
TCR CD3 inh: inhibitors of human TCR-CD3 interaction, primary screen, biochemical, fluorescence, TAMRA-labeled TCR probe | T-cell receptor (TCR) | inhibition, % at 9.4 µM | actives 0.37% (n = 360,000) | AID 651800, 2012; in the data active means inhibition above about 19%;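 further: recombinant mutant TCR 2C K166C tagged with TAMRA read by polarization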
Tn7 DDE conf: inhibitors of Tn7 peptide binding to fibrin DD(E), confirmation, biochemical, fluorescence polarization, human fibrin, Tn7 probe; FP displacement of TRITC-Tn7 peptide from DD(E); 0% set at plate's compound-well median; actives 5% (n = 460); inhibition, % at 8.3 µM; shares compounds with Tn7 DDE FP; AID 720628, 2013;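 active means inhibition above the campaign cutoff, the mean of compounds within control limits plus 3 SD, cut at about 14% in these data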;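 further: displacers lower polarization since freed probe rises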
Tn7 DDE ctr: counter-screen for inhibitors of Tn7 peptide binding to fibrin DD(E); shares compounds with Tn7 DDE FP; inhibition, % at 8.3 µM; TRITC-Tn7 probe displacement, fluorescence polarization; actives 3% (n = 460);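 active means inhibition above the cutoff, the mean of compounds lying between the control bounds plus 3 SD of those compounds, cut at about 17% in these data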
Of the large screens only hits and unclear results are named; the others gave an inactive call (follow-up assays come after a bar, where shown).

C=C(C)C1CC=C(C)/C(=N/NC(=O)c2ccc(NC(=O)CCC)cc2)C1 (stereo not drawn)	Tn7 DDE FP 14 | Tn7 DDE conf inactive | Tn7 DDE ctr inactive
COc1cccc2c1-c1c(O)cccc1C2=O	none
COc1cccc(C(=O)NNC(=O)c2ccccc2)c1	none
O=C(NCCO)c1cccc2c1C(=O)c1ccccc1-2	none
CC(C)c1ccc(NC(=O)CN2CCN(C(=O)C3CCCO3)CC2)cc1 (stereo not drawn)	none
CCCCCCn1ccc(=N)cc1	none
Nc1[nH]c(C(=O)c2ccccc2)c(-c2ccc(F)cc2)c1C(=O)NCCc1c[nH]c2ccccc12	none (no result: HTRA1 inh)
Cc1cc2c(c(=O)o1)[C@@]1(C(=O)N(C)c3ccccc31)C1=C(CC3(CCCCC3)OC1=O)O2	none (no result: HTRA1 inh)
C/C(CC(=O)Nc1ccc(Cl)c(Cl)c1)=N\NC(=O)C(=O)N1CCCCC1	none
O=c1[nH]c(-[n+]2ccccc2)c(/C=N/NC([S-])=Nc2ccccc2)s1	Tn7 DDE FP 15 | Tn7 DDE conf inactive | Tn7 DDE ctr inactive
Cc1cccc(NC(=O)CCS(=O)(=O)c2ccccc2)n1	Tn7 DDE FP 14 | Tn7 DDE conf inactive | Tn7 DDE ctr inactive
c1ccc(C2Nc3cccc4cccc(c34)N2)cc1	none
O=C(CSc1nc2ccc(Nc3nc(N4CCOCC4)nc(N4CCOCC4)n3)cc2s1)Nc1ccccc1F	Tn7 DDE FP 16 | Tn7 DDE conf inactive | Tn7 DDE ctr inactive
Cc1ccc(CSc2nnc3ccc(-c4ccncc4)nn23)cc1	Tn7 DDE FP 14 | Tn7 DDE conf inactive | Tn7 DDE ctr inactive
CC(C)C1C(C#N)=C(N)SC(N)=C1C#N	Tn7 DDE FP 14 | Tn7 DDE conf inactive | Tn7 DDE ctr inactive
Cc1cc(NCc2ccccn2)n2nc(C)c(-c3ccc(Cl)cc3)c2n1	none
CCC(CC)C1C(C#N)=C(N)SC(N)=C1C#N	none
COC(=O)c1cc2occc2n1CC(=O)Nc1ccc(C)cc1C	Tn7 DDE FP 14 | Tn7 DDE conf inactive | Tn7 DDE ctr inactive
CC(=O)Nc1ccc(S(=O)(=O)N2CCC(c3nc4ccccc4[nH]3)CC2)cc1	none
Cc1cccc(N2C(=O)CN(Cc3cccs3)C2=S)c1	Tn7 DDE FP 15 | Tn7 DDE conf inactive | Tn7 DDE ctr inactive
CN(C(=O)c1cccc(NC(=O)Cc2cccc(NC(=O)C3CCN(C(=O)C4CCCCC4)CC3)c2)c1)C1CC1	Tn7 DDE FP 15 | Tn7 DDE conf inactive | Tn7 DDE ctr inactive
CCc1nc2ccc(C(=O)NCCc3ccccc3OC)cc2nc1CC	Tn7 DDE FP 14 | Tn7 DDE conf inactive | Tn7 DDE ctr inactive
Cc1nn(-c2ccccc2)c2c1C(c1ccco1)C(C#N)=C(N)O2 (stereo not drawn)	none
O=C(Nc1ccccn1)C1CCCN(c2ncnc3c2nc2n3CCCCC2)C1 (stereo not drawn)	none
Fc1cccc(CCN2C(=S)NC[C@@H]2Cc2ccccc2)c1	Tn7 DDE FP 15 | Tn7 DDE conf inactive | Tn7 DDE ctr inactive
COc1ccc(CN2CCN(Cc3ccco3)CC2)c(OC)c1	Tn7 DDE FP 14 | Tn7 DDE conf inactive | Tn7 DDE ctr inactive
O=C(c1oc2ccccc2c1N1CCCCC1)N1CCCCC1	Tn7 DDE FP 15 | Tn7 DDE conf inactive | Tn7 DDE ctr inactive
CC/C(=N\NC(=O)c1cc(C2CC2)[nH]n1)c1ccccc1	none
Cc1cc(C(=O)c2ccccc2)cc(C)c1O	none
COc1cc(O)c(C(CCN2CCOCC2)c2ccc(N(C)C)cc2)c(OC)c1 (stereo not drawn)	Tn7 DDE FP 14 | Tn7 DDE conf inactive | Tn7 DDE ctr inactive
O=c1[nH]c(-[n+]2ccc3ccccc3c2)c(/C=N/N=C(\[O-])c2ccccc2)s1	Tn7 DDE FP 17 | Tn7 DDE conf inactive | Tn7 DDE ctr inactive
Cc1c(C(C)c2ccccc2O)c2ccccc2n1C (stereo not drawn)	none (no result: HTRA1 inh, TCR CD3 inh)
Cc1cccc(C)c1N(CC(=O)NCc1ccco1)C(=O)CNS(=O)(=O)c1ccc(F)cc1	none
Cc1ccc(-n2ncc3c2CC(C)(C)CC3NC(=O)CCc2c(C)noc2C)cc1 (stereo not drawn)	none
CCOc1ccc(NC(=O)CCNC(=O)c2ccco2)cc1	none
CC(CCc1ccco1)NC(=O)Cn1ncc2c(=O)oc3ccccc3c21 (stereo not drawn)	Tn7 DDE FP 15 | Tn7 DDE conf inactive | Tn7 DDE ctr inactive
COC(=O)CCN(c1ccccc1)S(=O)(=O)c1cc(-c2cc(C)no2)ccc1OC	none
CCc1ccc(CNC(=O)c2cc3c(C)nc4ccccc4c3o2)cc1	Tn7 DDE FP 14 | Tn7 DDE conf inactive | Tn7 DDE ctr inactive
C/C(=N\Nc1nc(-c2cc(C)ccc2C)cs1)c1cc2ccccc2oc1=O	none
COc1ccccc1N(C)S(=O)(=O)c1ccc(C(=O)OCC(=O)NCC(F)(F)F)cc1	Tn7 DDE FP 14 | Tn7 DDE conf inactive | Tn7 DDE ctr inactive
Cc1ccc(-c2csc3ncnc(SCC(N)=O)c23)cc1	Tn7 DDE FP 16 | Tn7 DDE conf inactive | Tn7 DDE ctr inactive
c1coc(-c2nnc(SCc3cn4ccccc4n3)o2)c1	Tn7 DDE FP 14 | Tn7 DDE conf inactive | Tn7 DDE ctr inactive
CC1=CC(c2ccc(Cl)cc2)n2nc(NS(=O)(=O)c3ccc(C)cc3)nc2N1 (stereo not drawn)	Tn7 DDE FP 14 | Tn7 DDE conf inactive | Tn7 DDE ctr inactive
O=C(NC1CCN(S(=O)(=O)c2ccc(Cl)cc2)CC1)C1CCCCC1	Tn7 DDE FP 14 | Tn7 DDE conf inactive | Tn7 DDE ctr inactive
COc1ccc(OC)c(CCNC(=O)Cc2ccc(NC(=O)C3=C(C)OCCS3)cc2)c1	none
COc1ccc(C)cc1N(CC(=O)N1CCCCCC1)S(C)(=O)=O	none
